Among the data in ChEMBL document CHEMBL3351454, “Design, synthesis, antimicrobial evaluation and molecular docking studies of some new thiophene, pyrazole and pyridone derivatives bearing sulfisoxazole moiety” (2014) are MIC, zone of inhibition and Activity values, retold here.

As a reminder, the MIC is the smallest concentration in the dilution series that meets the test's criterion for growth inhibition.

Values after ≈ are worked out from the molar mass of the structure shown. Active and inactive are the calls of the source.

What all share (assay type): functional
For test [1], the system named is Syncephalastrum racemosum. The experiment in a line: Antifungal activity against Syncephalastrum racemosum RCMB 05922 assessed as absence of turbidity after 48 hrs. The note with it: RCMB 05922, 48 h.
Test [2] has as its system Escherichia coli. Nature of the test: Antimicrobial activity against Escherichia coli RCMB 010052 assessed as absence of turbidity after 24 hrs. The note with it: RCMB 010052, 24 h. The method, boiled down:
(§1)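 Broth microdilution in Müller–Hinton broth. DMF stocks at 1000 µg/mL were diluted in broth to give twofold serial dilutions over 500–0.007 µg/mL. Bacterial inoculum was about 10^6 CFU/mL in 96-well plates, sealed and incubated at 37 °C for 24 h in a humid chamber. MIC was taken as the lowest concentration with no visible turbidity. DMF and uninoculated-medium controls were included. Only compounds giving zones >10 mm were tested.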

Test [3] deals with Streptococcus pneumoniae. The experiment in a line: Antimicrobial activity against Streptococcus pneumoniae RCMB 010010 assessed as inhibition zone at 5 mg/ml after 24 hrs. The note with it: RCMB 010010, 24 h, read-out: IZ. In a few lines:
(§2)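 Agar diffusion on nutrient agar seeded with 10^6 CFU/mL bacteria. Filter-paper disks were loaded with 100 µL of a 5 mg/mL compound solution in DMF, with a DMF-only control. Incubation was 37 °C for 24 h. Inhibition zone in mm (mean ± SD, triplicate plates) was measured beyond the 6 mm diameter.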

The subject of test [4] is Staphylococcus epidermidis. The experiment in a line: Antimicrobial activity against Staphylococcus epidermidis RCMB 010024 assessed as absence of turbidity after 24 hrs. The note with it: RCMB 010024, 24 h. In a few lines:
as §1

The test system of test [5] is Proteus vulgaris. Nature of the test: Antimicrobial activity against Proteus vulgaris RCMB 010085 assessed as inhibition zone at 5 mg/ml after 24 hrs. The note with it: for zone of inhibition at 5000 µg/mL: RCMB 010085, 24 h, read-out: IZ. In a few lines: as §2
The test system of test [6] is Proteus vulgaris. The experiment in a line: Antimicrobial activity against Proteus vulgaris RCMB 010085 assessed as absence of turbidity after 24 hrs. The method, boiled down:
as §1

Test [7] has as its system Klebsiella pneumoniae. The experiment in a line: Antimicrobial activity against Klebsiella pneumoniae RCMB 010093 assessed as absence of turbidity after 24 hrs. The note with it: RCMB 010093, 24 h. The method, boiled down: as §1
The subject of test [8] is Streptococcus pneumoniae. Nature of the test: Antimicrobial activity against Streptococcus pneumoniae RCMB 010010 assessed as absence of turbidity after 24 hrs. The note with it: RCMB 010010, 24 h. In a few lines:
as §1

Test [9] concerns Bacillus subtilis. The experiment in a line: Antimicrobial activity against Bacillis subtilis RCMB 010067 assessed as absence of turbidity after 24 hrs. The note with it: RCMB 010067, 24 h. The method, boiled down:
as §1

Test [10] relates to Geotrichum candidum. Nature of the test: Antifungal activity against Geotrichum candidum RCMB 05097 assessed as inhibition zone at 5 mg/ml after 48 hrs. The note with it: RCMB 05097, 48 h, read-out: IZ. In a few lines: (§3)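 Disk diffusion on nutrient agar seeded with 10^4 CFU/mL fungus. Sterile filter-paper disks carried 100 µL of a 5 mg/mL DMF solution, and DMF alone served as control. Plates were incubated at 25 °C for 48 h. Mean inhibition zone in mm ± SD was read beyond the 6 mm diameter, in triplicate.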

In test [11] the test system is Bacillus subtilis. Nature of the test: Antimicrobial activity against Bacillis subtilis RCMB 010067 assessed as inhibition zone at 5 mg/ml after 24 hrs. The note with it: RCMB 010067, 24 h, read-out: IZ. The method, boiled down:
as §2

Test [12] concerns Escherichia coli. Nature of the test: Antimicrobial activity against Escherichia coli RCMB 010052 assessed as inhibition zone at 5 mg/ml after 24 hrs. The note with it: RCMB 010052, 24 h, read-out: IZ. In a few lines:
as §2

Test [13] deals with Aspergillus fumigatus. The experiment in a line: Antifungal activity against Aspergillus fumigatus RCMB 02568 assessed as inhibition zone at 5 mg/ml after 48 hrs. The note with it: RCMB 02568, 48 h, read-out: IZ. In a few lines:
as §3

Test [14] relates to Syncephalastrum racemosum. The experiment in a line: Antifungal activity against Syncephalastrum racemosum RCMB 05922 assessed as inhibition zone at 5 mg/ml after 48 hrs. The note with it: RCMB 05922, 48 h, read-out: IZ.
Test [15] deals with Klebsiella pneumoniae. The experiment in a line: Antimicrobial activity against Klebsiella pneumoniae RCMB 010093 assessed as inhibition zone at 5 mg/ml after 24 hrs. The note with it: RCMB 010093, 24 h, read-out: IZ. In a few lines: as §2
The subject of test [16] is Aspergillus fumigatus. Nature of the test: Antifungal activity against Aspergillus fumigatus RCMB 02568 assessed as absence of turbidity after 48 hrs. The note with it: RCMB 02568, 48 h. The method, boiled down:
(§4)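 Broth microdilution in Sabouraud liquid medium. DMF stocks at 1000 µg/mL were diluted in broth to give twofold serial dilutions over 500–0.007 µg/mL. Fungal inoculum was about 10^4 CFU/mL in 96-well plates, sealed and incubated at 25 °C for 48 h in a humid chamber. MIC was taken as the lowest concentration with no visible turbidity. DMF and uninoculated-medium controls were included.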

The test system of test [17] is Geotrichum candidum. The experiment in a line: Antifungal activity against Geotrichum candidum RCMB 05097 assessed as absence of turbidity after 48 hrs. The note with it: RCMB 05097, 48 h. In a few lines: as §4
Test [18] deals with Staphylococcus epidermidis. The experiment in a line: Antimicrobial activity against Staphylococcus epidermidis RCMB 010024 assessed as inhibition zone at 5 mg/ml after 24 hrs. The note with it: RCMB 010024, 24 h, read-out: IZ. In a few lines: as §2

For the molecule `Cc1noc(NS(=O)(=O)c2ccc(NC(=O)/C(C#N)=C/c3ccc(Cl)cc3)cc2)c1C`, the MIC in [1] worked out at 0.98 µg/mL (≈ 2.14 µM); in [2], 0.49 µg/mL (≈ 1.07 µM); in test [4], 0.49 µg/mL (≈ 1.07 µM); in test [6] (RCMB 010085, 24 h), 3.9 µg/mL (≈ 8.54 µM); in test [7], 0.06 µg/mL (≈ 0.131 µM); in test [8], 0.98 µg/mL (≈ 2.14 µM). For the same molecule, the MIC in [9] came out at 0.03 µg/mL (≈ 0.0657 µM); in test [16], 0.98 µg/mL (≈ 2.14 µM); in [17], 0.12 µg/mL (≈ 0.263 µM). Besides, the zone of inhibition at 5000 µg/mL in [3] is 20.3 mm; in test [5] it was 19.2 mm; in test [10], 24.6 mm; in [11] it was 25.6 mm; in test [12], 22.1 mm; in [13] it was 20.3 mm. The results for the zone of inhibition at 5000 µg/mL in test [14], in test [15] and in test [18] were 21.6 mm, 23.9 mm and 22.3 mm, respectively.

As for `CC(=O)c1sc(NC23CC4CC(CC(C4)C2)C3)c(C(=O)Nc2ccc(S(=O)(=O)Nc3onc(C)c3C)cc2)c1N`, the MIC in test [1] worked out at 0.007 µg/mL (≈ 0.012 µM); in test [2], 0.007 µg/mL (≈ 0.012 µM); in test [4], 0.98 µg/mL (≈ 1.68 µM); in [6] (RCMB 010085, 24 h) it was 15.6 µg/mL (≈ 26.7 µM); in test [7], 0.98 µg/mL (≈ 1.68 µM); in test [8], 0.98 µg/mL (≈ 1.68 µM). Also, the MIC in [9] was 0.24 µg/mL (≈ 0.411 µM); in test [16], 0.06 µg/mL (≈ 0.103 µM); in [17], 0.12 µg/mL (≈ 0.206 µM). The zone of inhibition at 5000 µg/mL in test [3] was found to be 21.6 mm; in test [5] it was 17.4 mm; in test [10], 24.6 mm; in test [11] it was 22.9 mm; in test [12], 29.9 mm; in test [13], 25.3 mm. Moreover, the zone of inhibition at 5000 µg/mL is 26.9 mm in test [14], 20.3 mm in [15] and 20.9 mm in [18].

On to `Cc1noc(NS(=O)(=O)c2ccc(NC(=O)/C(C#N)=C/c3cccnc3)cc2)c1C`, for which the MIC is 3.9 µg/mL (≈ 9.21 µM) in test [1]; 0.12 µg/mL (≈ 0.283 µM) in test [2]; 0.49 µg/mL (≈ 1.16 µM) in test [4]; 3.9 µg/mL (≈ 9.21 µM) in test [6] (RCMB 010085, 24 h); 0.12 µg/mL (≈ 0.283 µM) in [7]; 0.06 µg/mL (≈ 0.142 µM) in test [8]. In addition, the MIC in test [9] worked out at 0.03 µg/mL (≈ 0.0708 µM); in test [16] it was 0.49 µg/mL (≈ 1.16 µM); in test [17], 0.03 µg/mL (≈ 0.0708 µM). The zone of inhibition at 5000 µg/mL was 24.6 mm in test [3]; 19.3 mm in test [5]; 25.6 mm in test [10]; 26.2 mm in [11]; 23.7 mm in test [12]; 23.4 mm in test [13]. Also, the zone of inhibition at 5000 µg/mL turned out to be 18.7 mm in [14], 24.2 mm in test [15] and 22.3 mm in test [18].

In the case of `C=CCNc1sc(C(C)=O)c(N)c1C(=O)Nc1ccc(S(=O)(=O)Nc2onc(C)c2C)cc1`, the MIC in test [1] stood at 0.98 µg/mL (≈ 2 µM); in test [2], 7.81 µg/mL (≈ 16 µM); in [4], 3.9 µg/mL (≈ 7.97 µM); in [7] it was 3.9 µg/mL (≈ 7.97 µM); in test [8], 0.98 µg/mL (≈ 2 µM); in test [9] it was 0.12 µg/mL (≈ 0.245 µM). Besides, the MIC was determined as 0.98 µg/mL (≈ 2 µM) in test [16] and 0.49 µg/mL (≈ 1 µM) in test [17]. The zone of inhibition at 5000 µg/mL in [3] came out at 20.6 mm; in test [10] it was 21.9 mm; in [11], 23.7 mm; in test [12], 18.3 mm; in [13], 20.6 mm; in test [14], 21.1 mm. Besides, the zone of inhibition at 5000 µg/mL in test [15] was determined as 18.9 mm; in test [18], 19.3 mm. Also, the result in [5] was inactive. Further, in test [6], the MIC entry is “inactive”.
